pIC50: −log10 of the molar value. The source made the active and inactive calls. The calls are words filed in the database; no cut-off is given here.
How the values were obtained:
Mus musculus [1] = test: Toxicity against C57BL/6J mouse assessed as weight loss at 30 mg/kg, ip administered as single dose measured after 24 hrs; format: organism-based; design: dose 30 mg/kg, route intraperitoneal; conditions: in vivo
How it was run: (§1)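 Male C57BL/6J mice, 12 weeks, 23-25 g, acclimatized one week on standard chow, 12 h/12 h light/dark, 22 °C; 4 per group. Fasted 12 h during dark cycle, then one i.p. injection (0.5 mL) of compound or vehicle (DMSO dissolved in RPMI 1640). Free access to chow for 24 h, then body weight recorded and behaviour observed. Weight data mean ± SEM, n=4.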

Mus musculus [2] = test: Toxicity against C57BL/6J mouse assessed as signs of suffering at 30 mg/kg, ip administered as single dose measured after 24 hrs; format: organism-based; design: dose 30 mg/kg, route intraperitoneal; conditions: in vivo; how it was run: as §1
[3] = target: Fatty acid synthase (Homo sapiens) (UniProt P49327); test: Inhibition of FASN in human SK-BR-3 cells assessed as oxidation of NADPH at 4 uM after 24 hrs by Spectrophotometric analysis relative to control; format: cell-based
[4] = target: Receptor tyrosine-protein kinase erbB-2 (Homo sapiens) (UniProt P04626); test: Inhibition of HER2 phosphorylation in human SK-BR-3 cells after 2 hrs by Western blot analysis; format: cell-based
How it was run: (§2)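 SK-Br3 cells treated for set times (6, 12 or 24 h; p-HER2 also at 2 h), trypsinized, and lysed in Tris pH 7.5/EDTA/NaCl/PMSF buffer. Equal protein resolved by SDS-PAGE (3-8% gel for HER2 forms, 4-12% gel for AKT/ERK). Blots blocked in 2.5% milk/TBS-T, primary antibody overnight at 4 °C, HRP secondary, chemiluminescence; β-actin reprobe as loading control. At least two independent experiments.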

SK-BR-3 [5] = test: Effect on total HER2 protein levels in human SKBR3 cells up to 6 hrs by Western blot analysis; format: functional, cell-based; how it was run: as §2
SK-BR-3 [6] = test: Cytotoxicity against human SKBR3 cells; format: functional, cell-based
How it was run: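 SK-Br3 cells (McCoy's 5A, 10% FBS) in MTT assay: seeded at 5 or 7 x 10³ cells/well, attached overnight, exposed 48 h to a range of concentrations. MTT 3 h at 37 °C, formazan in DMSO, absorbance at 570 or 540 nm. IC50 as mean±SEM of two independent experiments in triplicate.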

PANC-1 = test: Cytotoxicity against human PANC1 cells; format: functional, cell-based
How it was run: (§3)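 MTT colorimetric assay: cells seeded at 5 or 7 x 10³ cells/well, attached overnight, then given fresh medium with a range of compound concentrations for 48 h at 37 °C, 5% CO2. MTT added for 3 h, formazan dissolved in DMSO, absorbance read at 570 or 540 nm. IC50 as mean±SEM from at least two independent experiments in duplicate or triplicate.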

BT-20 = test: Cytotoxicity against human BT20 cells; format: functional, cell-based; how it was run: as §3
Mus musculus [7] = test: Toxicity against C57BL/6J mouse assessed as signs of suffering at 30 to 75 mg/kg, ip administered as single dose measured after 24 hrs; format: organism-based; design: dose 30-75 mg/kg, route intraperitoneal; conditions: in vivo; how it was run: as §1
MDA-MB-231 = test: Cytotoxicity against human MDA-MB-231 cells; format: functional, cell-based; how it was run: as §3
[8] = target: Carnitine O-palmitoyltransferase 1, liver isoform (Rattus norvegicus, UniProt P32198); test: Stimulation of rat CPT1A expressed in Pichia pastoris mitochondrial using [3H]carnitine after 3 mins by forward exchange method; format: ADME; conditions: 0.05 h
How it was run: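 Mitochondria isolated from GS115 Pichia pastoris expressing rat CPT1A, used in a forward exchange assay with 200 µM inhibitor, 2 mM L-[³H]carnitine, 80 µM palmitoyl-CoA, 20 mM HEPES pH 7.0, 1% fatty-acid-free albumin and 40-75 mM KCl. Incubated 3 min at 30 °C, stopped with perchloric acid, butanol-extracted [³H]palmitoylcarnitine counted. Mean±SEM of at least three independent mitochondrial preparations.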

FASN/HER2 (Homo sapiens) [9] = target: T1, FASN/HER2 (Homo sapiens) (UniProt P04626+P49327); test: Inhibition of FASN/HER2 in human SK-BR-3 cells assessed as reduction in p-AKT levels after 6 hrs by Western blot analysis; format: cell-based; how it was run: as §2
SK-BR-3 [10] = test: Induction of apoptosis in human SKBR3 cells assessed as cleavage of PARP by Western blot analysis; format: functional, cell-based; conditions: TDE = time-dependent effect
How it was run: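 SK-Br3 cells treated for up to 48 h, then immunoblotted for PARP on a 4-12% SDS gel. Intact PARP at 116 kDa, cleavage fragment at 89 kDa. Chemiluminescent detection with β-actin reprobe as loading control. At least two independent experiments.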

Mus musculus [11] = test: Toxicity against C57BL/6J mouse assessed as change in food intake at 30 to 75 mg/kg, ip administered as single dose measured after 24 hrs; format: organism-based; design: dose 30-75 mg/kg, route intraperitoneal; conditions: in vivo; how it was run: as §1
Bel-7402 = test: Cytotoxicity against human Bel7402 cells; format: functional, cell-based; how it was run: as §3
AU565 = test: Cytotoxicity against human AU565 cells; format: functional, cell-based; how it was run: as §3
SK-BR-3 [12] = test: Effect on total AKT protein levels in human SKBR3 cells up to 24 hrs; format: functional, cell-based; how it was run: as §2
SK-BR-3 [13] = test: Cytotoxicity against human SKBR3 cells after 48 hrs by MTT assay; format: functional, cell-based; conditions: SK-BR-3, 48 h; how it was run: as §3
NCI-H460 = test: Cytotoxicity against human H460 cells; format: functional, cell-based; how it was run: as §3
[14] = Selectivity ratio of IC50 for human HMEpC cells to IC50 for human SKBR3 cells; format: ADME, cell-based, SK-BR-3; conditions: HMEpC cells (normal) versus SKBR3 cells, read-out: Ratio IC50
Mus musculus [15] = test: Toxicity against C57BL/6J mouse assessed as distress at 30 to 75 mg/kg, ip administered as single dose measured after 24 hrs; format: organism-based; design: dose 30-75 mg/kg, route intraperitoneal; conditions: in vivo; how it was run: as §1
Mus musculus [16] = test: Toxicity against C57BL/6J mouse assessed as altered behaviour at 30 to 75 mg/kg, ip administered as single dose measured after 24 hrs; format: organism-based; design: dose 30-75 mg/kg, route intraperitoneal; conditions: in vivo; how it was run: as §1
SK-BR-3 [17] = test: Effect on total HER protein levels in human SKBR3 cells up to 24 hrs; format: functional, cell-based; how it was run: as §2
HCT-116 = test: Cytotoxicity against human HCT116 cells; format: functional, cell-based; how it was run: as §3
A-431 = test: Cytotoxicity against human A431 cells; format: functional, cell-based; how it was run: as §3
SK-BR-3 [18] = test: Effect on total ERK1/2 protein levels in human SKBR3 cells up to 24 hrs; format: functional, cell-based; how it was run: as §2
FASN/HER2 (Homo sapiens) [19] = target: T1, FASN/HER2 (Homo sapiens); test: Inhibition of FASN/HER2 in human SK-BR-3 cells assessed as reduction in p-ERK1/2 levels after 6 hrs by Western blot analysis; format: cell-based; how it was run: as §2
ZR-75-1 = test: Cytotoxicity against human ZR-75-1 cells; format: functional, cell-based; how it was run: as §3
SK-BR-3 [20] = test: Cytotoxicity against human SKBR3 cells transfected with FASN specific siRNA assessed as cell death up to 10 uM by MTT assay; format: functional, cell-based
How it was run: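 SK-Br3 cells transfected with a pool of three FASN-specific siRNAs (72 h), run alongside control-transfected cells. MTT viability read after 24 h compound exposure instead of 48 h. Knockdown checked by FASN immunoblot with β-actin. Mean±SEM of three experiments in duplicate; Student's t-test against the same concentration in control-transfected cells.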

[21] = Antiproliferative activity against human HL7702 cells; format: cell-based; conditions: L02; how it was run: as §3
SK-OV-3 = test: Cytotoxicity against human SKOV3 cells; format: functional, cell-based; how it was run: as §3
SK-BR-3 [22] = test: Effect on total HER2 protein levels in human SKBR3 cells up to 6 hrs by ELISA; format: functional, cell-based
A549 = test: Cytotoxicity against human A549 cells; format: functional, cell-based; how it was run: as §3
[23] = target: Receptor tyrosine-protein kinase erbB-2 (Homo sapiens) (UniProt P04626); test: Inhibition of HER2 phosphorylation in human SK-BR-3 cells after 6 hrs by Western blot analysis; format: cell-based
How it was run: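 SK-Br3 cells treated for 6, 12 or 24 h, harvested with trypsin-EDTA, lysed in Tris-HCl pH 7.5/EDTA/NaCl/PMSF buffer at 4 °C. Equal protein run on 3-8% SDS-PAGE and transferred to nitrocellulose. Membranes probed overnight at 4 °C with anti-phospho-HER2 mouse monoclonal, then peroxidase secondary and chemiluminescence. Re-probed for β-actin as loading control. Gels are representative of at least two independent experiments.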

[24] = target: Receptor tyrosine-protein kinase erbB-2 (Homo sapiens) (UniProt P04626); test: Inhibition of HER2 signaling in human SK-BR-3 cells up to 24 hrs; format: cell-based; how it was run: as §2
Mus musculus [25] = test: Toxicity against C57BL/6J mouse assessed as weight loss at 30 to 75 mg/kg, ip administered as single dose measured after 24 hrs; format: organism-based; design: dose 30-75 mg/kg, route intraperitoneal; conditions: in vivo; how it was run: as §1
SK-HEP1 = test: Cytotoxicity against human SKHEP1 cells; format: functional, cell-based; how it was run: as §3
[26] = Antiproliferative activity against human HMEpC cells; format: cell-based; how it was run: as §3
[27] = Cytotoxicity against human HCC827 cells; format: functional, cell-based; how it was run: as §3
[28] = Selectivity ratio of IC50 for human HL7702 cells to IC50 for human SKBR3 cells; format: ADME, cell-based; conditions: HL7702 cells (normal) versus SKBR3 cells, read-out: Ratio IC50
MCF7 = test: Cytotoxicity against human MCF7 cells; format: functional, cell-based; how it was run: as §3
HepG2 = test: Cytotoxicity against human HepG2 cells; format: functional, cell-based; how it was run: as §3

Receptor tyrosine-protein kinase erbB-2 (Homo sapiens), sequence (P04626 whole entry): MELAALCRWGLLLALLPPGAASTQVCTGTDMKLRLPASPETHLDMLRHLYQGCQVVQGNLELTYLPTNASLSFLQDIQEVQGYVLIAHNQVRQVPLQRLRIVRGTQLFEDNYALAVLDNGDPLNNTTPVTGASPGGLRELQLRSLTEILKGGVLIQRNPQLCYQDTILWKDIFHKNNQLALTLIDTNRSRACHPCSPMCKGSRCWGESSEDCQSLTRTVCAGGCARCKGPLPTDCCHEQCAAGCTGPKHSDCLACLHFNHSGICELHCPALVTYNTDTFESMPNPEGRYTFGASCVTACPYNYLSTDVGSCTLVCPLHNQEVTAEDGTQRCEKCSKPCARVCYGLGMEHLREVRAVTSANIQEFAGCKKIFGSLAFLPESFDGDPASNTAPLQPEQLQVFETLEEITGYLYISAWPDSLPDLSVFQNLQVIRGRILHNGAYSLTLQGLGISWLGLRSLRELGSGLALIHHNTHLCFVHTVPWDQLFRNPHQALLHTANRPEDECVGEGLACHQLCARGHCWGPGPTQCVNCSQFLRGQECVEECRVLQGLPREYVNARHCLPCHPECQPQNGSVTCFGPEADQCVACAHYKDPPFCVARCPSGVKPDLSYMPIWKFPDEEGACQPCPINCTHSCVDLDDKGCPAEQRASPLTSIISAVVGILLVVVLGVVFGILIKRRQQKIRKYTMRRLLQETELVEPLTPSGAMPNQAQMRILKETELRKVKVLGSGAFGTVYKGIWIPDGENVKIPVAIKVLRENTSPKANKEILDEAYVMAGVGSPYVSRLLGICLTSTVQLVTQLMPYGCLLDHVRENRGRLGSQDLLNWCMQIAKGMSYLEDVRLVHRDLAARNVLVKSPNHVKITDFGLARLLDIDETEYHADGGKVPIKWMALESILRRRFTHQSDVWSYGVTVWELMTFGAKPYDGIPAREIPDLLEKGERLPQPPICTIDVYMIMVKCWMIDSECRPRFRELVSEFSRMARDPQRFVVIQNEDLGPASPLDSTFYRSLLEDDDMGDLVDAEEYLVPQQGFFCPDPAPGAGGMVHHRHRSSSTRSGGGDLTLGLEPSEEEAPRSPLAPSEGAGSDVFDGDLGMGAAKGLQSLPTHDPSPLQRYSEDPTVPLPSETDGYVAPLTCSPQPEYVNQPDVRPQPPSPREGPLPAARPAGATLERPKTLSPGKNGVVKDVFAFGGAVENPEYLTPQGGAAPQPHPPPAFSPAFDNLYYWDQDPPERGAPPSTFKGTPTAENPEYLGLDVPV
T1 sequence (P04626 whole entry, looked up): as the sequence (P04626 whole entry) above
T1 sequence (P49327 whole entry, looked up): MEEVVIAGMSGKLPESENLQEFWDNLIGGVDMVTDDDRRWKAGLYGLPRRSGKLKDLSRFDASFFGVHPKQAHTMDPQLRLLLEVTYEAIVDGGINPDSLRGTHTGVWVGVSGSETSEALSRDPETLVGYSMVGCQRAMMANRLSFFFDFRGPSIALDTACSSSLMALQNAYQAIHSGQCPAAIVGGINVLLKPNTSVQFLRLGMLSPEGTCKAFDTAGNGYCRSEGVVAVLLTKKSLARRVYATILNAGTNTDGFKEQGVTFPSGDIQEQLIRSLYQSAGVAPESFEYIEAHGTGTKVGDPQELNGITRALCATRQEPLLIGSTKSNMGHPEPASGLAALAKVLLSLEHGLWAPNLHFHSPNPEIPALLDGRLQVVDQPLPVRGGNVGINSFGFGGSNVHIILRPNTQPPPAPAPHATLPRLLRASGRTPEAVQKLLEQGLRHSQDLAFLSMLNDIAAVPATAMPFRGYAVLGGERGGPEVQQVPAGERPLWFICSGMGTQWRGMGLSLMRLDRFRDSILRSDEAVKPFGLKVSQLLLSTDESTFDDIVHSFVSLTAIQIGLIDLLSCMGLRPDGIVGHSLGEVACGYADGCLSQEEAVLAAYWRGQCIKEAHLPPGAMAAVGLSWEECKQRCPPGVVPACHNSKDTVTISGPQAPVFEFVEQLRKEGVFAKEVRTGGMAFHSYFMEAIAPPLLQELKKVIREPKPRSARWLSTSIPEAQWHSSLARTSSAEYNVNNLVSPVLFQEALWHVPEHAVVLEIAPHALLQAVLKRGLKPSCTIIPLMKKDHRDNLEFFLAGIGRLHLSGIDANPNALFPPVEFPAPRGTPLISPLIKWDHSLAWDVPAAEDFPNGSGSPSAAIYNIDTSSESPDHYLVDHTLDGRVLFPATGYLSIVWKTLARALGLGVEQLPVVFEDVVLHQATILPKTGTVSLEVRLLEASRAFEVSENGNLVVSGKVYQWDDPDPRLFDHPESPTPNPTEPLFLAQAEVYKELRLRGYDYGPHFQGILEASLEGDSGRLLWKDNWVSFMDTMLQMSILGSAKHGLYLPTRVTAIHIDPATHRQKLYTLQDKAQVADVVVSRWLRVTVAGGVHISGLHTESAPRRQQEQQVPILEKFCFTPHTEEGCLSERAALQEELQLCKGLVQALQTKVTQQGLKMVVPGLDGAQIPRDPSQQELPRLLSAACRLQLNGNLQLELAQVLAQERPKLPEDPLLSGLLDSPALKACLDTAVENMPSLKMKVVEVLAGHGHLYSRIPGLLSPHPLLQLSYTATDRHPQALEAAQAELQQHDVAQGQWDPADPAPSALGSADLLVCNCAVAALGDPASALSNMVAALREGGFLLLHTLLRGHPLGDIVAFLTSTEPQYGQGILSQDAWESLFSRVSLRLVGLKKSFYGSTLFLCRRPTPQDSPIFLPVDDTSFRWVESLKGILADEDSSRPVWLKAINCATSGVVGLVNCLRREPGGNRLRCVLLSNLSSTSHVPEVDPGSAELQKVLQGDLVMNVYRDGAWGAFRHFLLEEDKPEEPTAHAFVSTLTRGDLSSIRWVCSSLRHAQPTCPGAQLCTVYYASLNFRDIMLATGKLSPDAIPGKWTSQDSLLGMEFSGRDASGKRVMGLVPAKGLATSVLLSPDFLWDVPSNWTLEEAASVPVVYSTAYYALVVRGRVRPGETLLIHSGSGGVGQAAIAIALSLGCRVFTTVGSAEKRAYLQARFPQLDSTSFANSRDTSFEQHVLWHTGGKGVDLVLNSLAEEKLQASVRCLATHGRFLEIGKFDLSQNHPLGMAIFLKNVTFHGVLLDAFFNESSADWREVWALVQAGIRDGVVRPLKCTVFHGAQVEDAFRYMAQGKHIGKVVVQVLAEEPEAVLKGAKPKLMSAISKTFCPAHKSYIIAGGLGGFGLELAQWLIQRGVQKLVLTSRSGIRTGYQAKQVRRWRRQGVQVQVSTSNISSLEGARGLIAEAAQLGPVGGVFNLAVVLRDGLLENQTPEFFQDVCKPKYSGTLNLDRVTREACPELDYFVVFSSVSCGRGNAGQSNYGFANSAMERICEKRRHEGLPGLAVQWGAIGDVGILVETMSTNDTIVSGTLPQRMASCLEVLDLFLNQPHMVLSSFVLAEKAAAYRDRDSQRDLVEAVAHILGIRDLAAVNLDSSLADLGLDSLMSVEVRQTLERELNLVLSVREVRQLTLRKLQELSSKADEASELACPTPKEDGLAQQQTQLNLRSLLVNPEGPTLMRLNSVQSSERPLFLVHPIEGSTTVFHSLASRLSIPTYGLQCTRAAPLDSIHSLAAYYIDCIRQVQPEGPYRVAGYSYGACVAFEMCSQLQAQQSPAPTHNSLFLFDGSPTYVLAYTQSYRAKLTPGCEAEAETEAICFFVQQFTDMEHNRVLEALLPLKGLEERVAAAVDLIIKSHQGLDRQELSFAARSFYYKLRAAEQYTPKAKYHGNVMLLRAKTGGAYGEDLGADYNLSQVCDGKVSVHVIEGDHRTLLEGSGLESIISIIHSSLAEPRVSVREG
Fatty acid synthase (Homo sapiens), sequence (P49327 whole entry, looked up): as above

SMILES: C=C1C(=O)O[C@H](CCCCCCCC)[C@H]1C(=O)O (relative stereo)
- Activity (Mus musculus [1]): 21%
- Activity (Mus musculus [2]): Toxic

SMILES: O=C(Oc1ccc(-c2ccc(OC(=O)c3cc(O)c(O)c(O)c3)cc2)cc1)c1cc(O)c(O)c(O)c1
- inhibition [3]: 90%
- inhibition [4]: Active
- Activity (SK-BR-3 [5]): inactive
- pIC50 (SK-BR-3 [6]): 5.40
- pIC50 (PANC-1): 5.68
- pIC50 (BT-20): 4.77
- Activity (Mus musculus [7]): Non-toxic
- pIC50 (MDA-MB-231): 5.30
- Activity [8]: Non-toxic
- inhibition (FASN/HER2 (Homo sapiens) [9]): Active
- Activity (SK-BR-3 [10]): tde
- Activity (Mus musculus [11]): Non-toxic
- pIC50 (Bel-7402): 4.40
- pIC50 (AU565): 4.62
- Activity (SK-BR-3 [12]): inactive
- pIC50 (SK-BR-3 [13]): 5.40
- pIC50 (NCI-H460): 5.05
- selectivity ratio [14]: 8
- Activity (Mus musculus [15]): Non-toxic
- Activity (Mus musculus [16]): Non-toxic
- Activity (SK-BR-3 [17]): inactive
- pIC50 (HCT-116): 5.40
- pIC50 (A-431): 5.85
- Activity (SK-BR-3 [18]): inactive
- inhibition (FASN/HER2 (Homo sapiens) [19]): Active
- pIC50 (ZR-75-1): 5.72
- Activity (SK-BR-3 [20]): inactive
- pIC50 [21]: 4.39
- pIC50 (SK-OV-3): 5.30
- Activity (SK-BR-3 [22]): inactive
- pIC50 (A549): 4.77
- inhibition [23]: Active
- inhibition [24]: Active
- Activity (Mus musculus [25]): Non-toxic
- pIC50 (SK-HEP1): 4.25
- pIC50 [26]: 4.51
- pIC50 [27]: 4.85
- selectivity ratio [28]: 10
- pIC50 (MCF7): 5.42
- pIC50 (HepG2): 4.15
